Data from paper PMC6957252 (Bioorganic & medicinal chemistry, 2016).
Each block holds one compound with its values, some of them ahead of it.

Legend:
[1] = in vivo; cited from earlier work
[2] = neuropathic pain model; cited from earlier work
[3] = molecular target: human TRPV1 heterologously expressed in Chinese hamster ovary (CHO) cells (Homo sapiens, UniProt Q8NER1); assay type: cell-based
Outline: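 45Ca2+ uptake in CHO cells heterologously expressing human TRPV1. […] Ki is calculated to account for competition between capsaicin and antagonist. In agonist mode, 300 nM capsaicin (saturating) defines maximal response, and absence or weakness of uptake is scored as no or weak effect. Values are mean ± SEM of at least three experiments.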

[4] = molecular target: human TRPV1 (Homo sapiens, UniProt Q8NER1); assay: binding competition assay with [3H]RTX; conditions: ratio of Ki versus 1S
Sequence of human TRPV1 (Q8NER1 whole entry): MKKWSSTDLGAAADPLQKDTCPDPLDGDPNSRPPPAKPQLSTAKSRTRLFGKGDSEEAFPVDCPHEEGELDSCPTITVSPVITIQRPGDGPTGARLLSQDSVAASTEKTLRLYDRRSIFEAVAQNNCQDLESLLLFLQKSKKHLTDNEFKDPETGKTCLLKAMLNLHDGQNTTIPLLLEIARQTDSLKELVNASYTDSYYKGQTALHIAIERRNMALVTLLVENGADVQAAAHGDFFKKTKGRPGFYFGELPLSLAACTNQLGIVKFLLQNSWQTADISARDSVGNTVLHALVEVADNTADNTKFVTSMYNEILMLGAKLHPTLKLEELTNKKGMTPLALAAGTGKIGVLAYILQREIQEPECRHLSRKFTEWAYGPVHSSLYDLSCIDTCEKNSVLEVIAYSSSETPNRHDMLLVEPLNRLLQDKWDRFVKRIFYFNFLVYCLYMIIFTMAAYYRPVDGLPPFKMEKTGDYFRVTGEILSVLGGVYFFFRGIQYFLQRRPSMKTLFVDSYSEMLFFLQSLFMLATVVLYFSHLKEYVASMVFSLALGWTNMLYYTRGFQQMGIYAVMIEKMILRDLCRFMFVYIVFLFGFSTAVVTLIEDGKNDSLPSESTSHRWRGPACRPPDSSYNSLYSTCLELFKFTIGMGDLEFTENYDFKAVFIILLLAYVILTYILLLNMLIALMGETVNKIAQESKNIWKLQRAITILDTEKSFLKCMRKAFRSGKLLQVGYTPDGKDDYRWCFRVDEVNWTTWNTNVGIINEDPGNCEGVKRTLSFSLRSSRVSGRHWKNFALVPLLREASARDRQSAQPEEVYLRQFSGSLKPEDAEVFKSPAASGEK
Outline: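 Competition binding of [3H]RTX to human TRPV1 heterologously expressed in CHO cells. Binding affinity reported as Ki. Values are mean ± SEM of at least three experiments.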

Sequence of human TRPV1 heterologously expressed in Chinese hamster ovary (CHO) cells (Q8NER1 whole entry): as above

Structure (SMILES): CC1CCN(c2nc(C(F)(F)F)ccc2CNC(=O)C(C)c2ccc(NS(C)(=O)=O)c(F)c2)CC1 (stereo not shown) [Compound 1]
effect on capsaicin-induced hypothermia [1]: blocked capsaicin-induced hypothermia
antiallodynic activity [2]: potent antiallodynic activity

Structure (SMILES): CC(C(=O)NCc1ccc(C(F)(F)F)nc1N(Cc1ccccc1)S(=O)(=O)c1ccccc1)c1ccc(NS(C)(=O)=O)c(F)c1 (stereo not shown) [Compound 12, N-((2-(N-Benzylphenylsulfonamido)-6-(trifluoromethyl)pyridin-3-yl)methyl)-2-(3-fluoro-4-(methylsulfonamido)phenyl)propanamide]
fold reduction in antagonism compared to lead compound 1 ([3]; ratio of Ki(ant) versus compound 1): 2.5 fold

Further lines, results first:

activity on hTRPV1 (in words) ([3]; binding affinity and antagonism, Table 1 series): little activity
Structure (SMILES): CC(C(=O)NCc1ccc(C(F)(F)F)nc1NS(=O)(=O)c1ccccc1)c1ccc(NS(C)(=O)=O)c(F)c1 (stereo not shown) [Compound 6, 2-(3-Fluoro-4-(methylsulfonamido)phenyl)-N-((2-(phenylsulfonamido)-6-(triflu-oromethyl)pyridin-3-yl)methyl)propanamide]

fold increase in binding affinity compared to 1S [4]: 5 fold
fold decrease in antagonism compared to 1S ([3]; ratio of Ki(ant) versus 1S): 1.5 fold
Structure (SMILES): C[C@H](C(=O)NCc1ccc(C(F)(F)F)nc1N(Cc1ccccc1)S(=O)(=O)c1ccccc1)c1ccc(NS(C)(=O)=O)c(F)c1 [Compound 12S, (S)-N-((2-(N-Benzylphenylsulfonamido)-6-(trifluoromethyl)pyridin-3-yl)methyl)-2-(3-fluoro-4-(methylsulfonamido)phenyl)propanamide]

fold more potent antagonism than 12 ([3]; ratio of Ki(ant) versus 12): ca. 3 fold
Structure (SMILES): COc1ccc(CN(c2nc(C(F)(F)F)ccc2CNC(=O)C(C)c2ccc(NS(C)(=O)=O)c(F)c2)S(=O)(=O)c2ccccc2)cc1 (stereo not shown) [Compound 19, 2-(3-Fluoro-4-(methylsulfonamido)phenyl)-N-((2-(N-(4-methoxybenzyl)phenyl-sulfonamido)-6-(trifluoromethyl)pyridin-3-yl)methyl)propanamide]
